PKA-R1A act – PKA-R1A complex activation; 340,000 tested, 0.083% active; P00514+P68181; AID 504707; activation, % at 11.4 µM; PKA-R1A dissociation, Cy5-IP20 fluorescence polarization; scaled: DMSO 0%, 113 µM cGMP 100%;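 active = percent activation above the mean of all tested compounds plus 3 SD, cut at about 19% in these data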;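 also: higher means more PKAc released from R1A so a rise in polarization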
NR2E3 ag-1 – activates human NR2E3 receptor; Q9Y5X4; CHO-S Gal4-NCOR/VP16-NR2E3 two-hybrid, luciferase; inhibition of corepressor binding, % at 3.98 µM; 360,000 tested, 0.35% active; AID 602229;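 active = inhibition above the mean of all tested compounds plus 3 SD, cut at about 70% in these data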;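 also: higher means lower luciferase signal from less NR2E3 corepressor binding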
PKA-R2B activ – PKA-R2B complex activation; PKA-R2B holoenzyme dissociation, Cy5-IP20 fluorescence polarization; R2B truncated from residue 108, S112A mutant; 0% DMSO only, 100% 113 µM cGMP; 340,000 tested, 0.079% active; activation, % at 11.4 µM;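 active = activation above a cutoff set at the mean over all compounds plus 3 SD, cut at about 18% in these data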;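 also: higher means more holoenzyme dissociation and a rise in polarization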
Target sequence (P31323 whole entry, looked up, other chains not shown, the tested form may be a part): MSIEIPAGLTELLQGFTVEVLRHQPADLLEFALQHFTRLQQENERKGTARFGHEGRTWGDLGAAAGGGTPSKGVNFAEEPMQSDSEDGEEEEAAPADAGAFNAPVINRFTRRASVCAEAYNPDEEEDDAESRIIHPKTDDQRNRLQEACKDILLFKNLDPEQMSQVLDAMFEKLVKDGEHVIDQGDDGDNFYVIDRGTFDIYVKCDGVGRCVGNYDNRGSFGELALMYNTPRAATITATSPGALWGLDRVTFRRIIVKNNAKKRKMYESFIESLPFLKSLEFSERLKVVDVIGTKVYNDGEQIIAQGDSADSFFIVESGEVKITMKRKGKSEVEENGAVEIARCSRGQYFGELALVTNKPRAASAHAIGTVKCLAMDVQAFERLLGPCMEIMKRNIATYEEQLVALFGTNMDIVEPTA
PG9 binder – small molecules binding HIV-1 gp120 antibody PG9. inhibition, % at 6.7 µM. AID 624416. TR-FRET gp120-PG9 antibody binding. 360,000 tested, 0.43% active; in the data active = inhibition above about 8.5%
NR2E3 ag-2 – agonists of human nuclear receptor NR2E3. 320,000 tested, 0.12% active. Q9Y5X4. inhibition of corepressor binding, % at 4.78 µM. GST-NR2E3/biotin-RetCOR TR-FRET, 1536-well. AID 2300;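 active = percent inhibition above the cutoff of mean plus 3 SD of all tested compounds, set per screening campaign, cut at about 20% in these data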
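Test system: GST-NR2E3 and biotin-RetCOR proteins | Quantity: 1.35 nM GST-tagged NR2E3 final | Medium: Tris pH 7.5 | Also added: 7 nM biotin-RetCOR | Dosing: Compound at 4.8 µM, single dose | Timing: 5 h at 4 °C | Detection: Time-resolved FRET | Read-out basis: Percent inhibition | Benchmarks: Biotin wells as high control, 0.6% DMSO wells as low control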
NR1D1 modulator – Rev-erb alpha (human) modulation. Rev-erbα–FITC-DNA binding, fluorescence polarization, 90 min. 370,000 tested, 0.79% active. activity, % at 10 µM. P20393;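 active = activity above about 14%, limit read from the data; passing the limit was not always enough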
PG9 binder conf – confirmation of small molecules binding HIV-1 gp120 antibody PG9 | shares compounds with PG9 binder | TR-FRET PG9 antibody binding, biochemical | 1,500 tested, 90% active | inhibition, % at 6.7 µM | AID 651571; in the data active = inhibition above about 9%
PGV04 counter – counter-screen for PG9 binders: binding control antibody PGV04. 1,500 tested, 95% active. TR-FRET PGV04 antibody-gp120 binding, biochemical. inhibition, % at 6.7 µM. AID 651604. shares compounds with PG9 binder; in the data active = inhibition above about 9.5%
A number is an active result; . = inactive; / = no result given. Most compounds without a hit are left out; they make up all but 1.6% or so of the library.

SMILES | PKA-R1A act | NR2E3 ag-1 | PKA-R2B activ | PG9 binder | NR2E3 ag-2 | NR1D1 modulator | PG9 binder conf | PGV04 counter
O=c1cc(O)c2sc3nc(C(F)(F)F)c4c(c3c2[nH]1)CCCCC4 | . | . | . | . | . | . | / | /
O=C1[C@@H](CCc2ccccc2)[C@@H]2c3ccccc3C=NN2[C@@H]2c3ccccc3C=NN12 | / | / | / | / | / | . | / | /
O=C(Nc1cccc(O)c1)c1cc2nc(-c3ccccc3)cc(-c3ccccc3)n2n1 | . | . | . | . | . | . | / | /
COc1ccc(C2C(C(=O)c3ccc(C)o3)=C(O)C(=O)N2Cc2cccnc2)cc1 (configuration not stated) | . | . | . | 13.2 | . | . | 22.5 | 28.8
Cc1nc(SCC(=O)NCc2ccccc2)c2c(=O)n(C)c(=O)n(C)c2n1 | . | . | . | 14 | . | . | . | .
CCOC(=O)c1ccccc1NC(=O)Cn1c(=O)n(Cc2ccccc2)c(=O)c2c(C)c(C)sc21 | . | . | . | 11.8 | . | . | . | .
COc1cc(C=Nn2c(-c3cc(-c4ccccc4)n[nH]3)n[nH]c2=S)ccc1OC(C)=O | / | / | / | / | / | . | / | /
COc1cccc(C2C(C(=O)c3ccc(C)o3)=C(O)C(=O)N2CCN2CCOCC2)c1 (configuration not stated) | . | . | . | 9.0 | . | . | 21 | 25
CON(c1nc(Cl)nc(N(C)C)n1)S(=O)(=O)c1ccc(C)cc1 | . | . | . | 10.3 | . | . | . | .
CS(=O)(=O)c1ccc2nc(NC(=O)c3cc4ccccc4o3)sc2c1 | . | . | . | 9.6 | . | . | 24 | 33
CCn1c(=NC(=O)c2cccc(N3C(=O)CCC3=O)c2)sc2c(OC)ccc(OC)c21 | . | . | . | . | . | . | / | /
CCOc1ccc(N(Cc2cc3ccc(C)cc3[nH]c2=O)S(=O)(=O)c2ccccc2)cc1 | . | . | . | . | . | . | / | /
CCc1ccccc1NC(=O)CNC(=O)CCc1nc2sc3c(c2c(=O)[nH]1)CCCC3 | . | . | . | 18.9 | . | . | 21.0 | 38.2
O=C(c1ccccc1)N1N=C(c2ccccc2)CC1c1ccccc1 (configuration not stated) | . | . | . | . | . | . | / | /
CCc1nnc(NC(=O)CSc2nc(-c3ccccc3)nc3ccccc23)s1 | . | . | . | . | . | . | / | /
COc1cccc(C2C(C(=O)c3ccc(C)o3)=C(O)C(=O)N2c2cc(C)on2)c1 (configuration not stated) | . | . | . | 8.7 | . | . | 17 | 22
O=C(CCc1ccccc1)N[C@H]1[C@H](OC(=O)c2ccco2)CCC[C@]12C(=O)N(Cc1ccccc1)c1ccccc12 | / | / | / | / | / | . | / | /
CSc1cccc(NC(=O)CCCn2c(=O)c3cccn3c3cccnc32)c1 | . | . | . | 11.8 | . | . | 14.3 | 20.2
CCOc1ccc(-n2c(SCC(=O)NCc3ccco3)nc3ccccc3c2=O)cc1 | . | . | . | 16.7 | . | . | 45.3 | 52.5
O=C(CCS(=O)(=O)c1ccccc1)Nc1ccc(-c2nc3ccccc3s2)c(O)c1 | . | . | . | 26.2 | . | . | 22.3 | 50.8
Cc1ccc(NC(=O)Cn2cc(S(=O)(=O)c3ccc(C)cc3)c(=O)c3cc(F)ccc32)cc1 | . | . | . | 13 | . | . | 36 | 62
O=C1CCCC2=C1[C@@]1(O[C@H]3C=CC=CN23)C(=O)N(c2ccccc2)c2ccccc21 | / | / | / | . | / | . | / | /
CC[C@@]1(O)C(=O)OCc2c1cc1n(c2=O)Cc2cc3c(CN(C)C)c(O)ccc3nc2-1 | . | . | . | 12 | . | . | 12 | 20
CCC(C)C(=O)OC1CCC=C2C=CC(C)C(CCC3CC(O)CC(=O)O3)C21 (configuration not stated) | . | . | . | . | / | . | / | /
CC(=O)Nc1ccc(NC(=O)c2ccc(N(C)S(=O)(=O)c3ccc(C)cc3)cc2)cc1 | . | . | . | . | . | . | / | /

High-throughput results: PubChem, several laboratories
